Results on 2 compounds are retold here after ChEMBL document CHEMBL4346668, “Novel multitarget inhibitors with antiangiogenic and immunomodulator properties” (Eur J Med Chem, 2019).

SMILES strings stand for the structures. Activity calls are given as the source filed them. No cut-off for these calls is given here.

For test [1], the system named is HT-29. Put plainly: Antiproliferative activity against human HT-29 cells incubated for 2 days by MTT assay. Format: functional, cell-based. The conditions noted are these: HT-29, 48 h. An outline of the steps: (§1)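 MTT assay. Cells seeded at 3 × 10³/well (HeLa, A549, HMEC-1, HEK-293) or 5 × 10³/well (HT-29, MCF-7) in their growth media with serial compound dilutions from 10 mM DMSO stocks. Incubated 2 days at 37 °C, 5% CO₂, then MTT added for 3 h and formazan dissolved in DMSO. A540 read and viability expressed versus untreated cells. IC₅₀ determined graphically; three independent experiments.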

The subject of test [2] is MCF7. Put plainly: Antiproliferative activity against human MCF7 cells incubated for 2 days by MTT assay. Format: functional, cell-based. The conditions noted are these: MCF7, 48 h. An outline of the steps:
as §1

Test [3] has as its system HeLa. Put plainly: Antiproliferative activity against human HeLa cells incubated for 2 days by MTT assay. Format: functional, cell-based. The conditions noted are these: 48 h. An outline of the steps: as §1
Test [4] has as its system A549. Put plainly: Antiproliferative activity against human A549 cells incubated for 2 days by MTT assay. Format: functional, cell-based. The conditions noted are these: A549, 48 h. An outline of the steps:
as §1

Test [5] relates to HMEC-1. Put plainly: Antiproliferative activity against HMEC1 cells incubated for 2 days by MTT assay. Format: cell-based. The settings on record: Homo sapiens, HMEC-1, 48 h. An outline of the steps:
as §1

Test [6] deals with HEK293. In words: Antiproliferative activity against HEK293 cells incubated for 2 days by MTT assay. Format: cell-based. The conditions noted are these: Homo sapiens, HEK293, 48 h. An outline of the steps:
as §1

Test [7] deals with Vascular endothelial growth factor receptor 2 (Homo sapiens) (UniProt P35968). In words: Inhibition of VEGFR2 in HMEC1 cells assessed as phosphorylated Erk1/2 level at 10 uM incubated for 24 hrs by Western blot analysis relative to control. Format: cell-based. An outline of the steps: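 HMEC-1 lysates from the phospho-VEGFR-2 experiment (24 h compound, serum starvation, 30 min VEGF-165 stimulation) used at 100 µg protein for SDS gel electrophoresis and PVDF transfer. Blocked in 5% milk/TBST, then probed overnight at 4 °C with anti-phospho-ERK1/2 (T202/[…]) and an HRP secondary. Chemiluminescent detection; β-actin as internal control; quantified versus DMSO control.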

Test [8] concerns HMEC-1. In words: Antiangiogenic activity against HMEC1 cells assessed as inhibition of tube formation incubated for 20 hrs by matrigel based tube formation assay. Format: functional, Homo sapiens. An outline of the steps: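 HMEC-1 cells in EGM-2MV medium seeded at 2 x 10⁴ cells/well on Matrigel (10 mg/mL, gelled 30 min at 37°C) and attached for 30 min. Compounds were added at different concentrations and tube formation was assessed after 20 h at 37°C. The minimum concentration at which inhibition began was reported. Data representative of three experiments.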

The subject of test [9] is A549. Put plainly: Immunomodulatory activity in human A549 cells assessed as reduction in PD-L1 expression level at 100 uM incubated for 24 hrs by ELISA relative to control. Format: functional. Also noted: scale not given: the % may be the effect or the level left. An outline of the steps: (§2)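 A549 cells (3·10⁵/well) treated 24 h with compound; final concentration 100 µM for some compounds and 15 µM for others per table footnote. Lysates protein-normalized by Bradford, and PD-L1 and c-Myc quantified by commercial ELISA kits as % of DMSO-treated cells. Mean ± SD of three experiments.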

Test [10] concerns A549. In words: Immunomodulatory activity in human A549 cells assessed as reduction in c-Myc expression level at 100 uM incubated for 24 hrs by ELISA relative to control. Also on record: scale not given: the % may be the effect or the level left. Format: functional. An outline of the steps: as §2
The test system of test [11] is A549. In words: Antiproliferative activity against human A549 cells at 200 uM incubated for 24 hrs in presence of Jurkat T cells by trypan blue staining based Neubauer chamber method relative to control. Format: functional. An outline of the steps: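 Co-culture of 5 × 10⁴ tumor cells/well with 2 × 10⁵ PD-1-expressing Jurkat T cells in 1.5 mL, treated 24 h with compound at 200 µM. Supernatant discarded; tumor cells trypsinized, stained with trypan blue and living cells counted in a Neubauer chamber. Proliferation inhibition (%) attributable to Jurkat presence reported; representative of three experiments.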

The subject of test [12] is A549. In words: Induction of apoptosis in human A549 cells assessed as apoptotic cells at 100 uM incubated for 24 hrs by FITC-Annexin V staining based flow cytometric analysis (reference value: 20%). Format: functional.
Test [13] relates to A549. Put plainly: Effect on VEGFR2 in human A549 cells assessed as membrane VEGFR2 level at 10 uM incubated for 24 hrs by flow cytometric analysis relative to control. Format: functional. An outline of the steps: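 A549 cells incubated 24 h with compound at 10 µM. Membrane VEGFR-2 (fixed cells) and total VEGFR-2 (permeabilized or lysate) stained with Alexa Fluor 647 anti-CD309 and quantified by flow cytometry relative to DMSO control; mean ± SD of three experiments.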

The subject of test [14] is A549. In words: Effect on VEGFR2 in human A549 cells assessed as total VEGFR2 level at 10 uM incubated for 24 hrs by flow cytometric analysis relative to control. Format: functional.
Test [15] concerns A549. In words: Effect on VEGFR2 in human A549 cells assessed as reduction in membrane VEGFR2 level incubated for 24 hrs by confocal laser scanning microscopic method. Format: functional, cell-based. An outline of the steps:
(§3)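 A549 cells on cover glass treated 24 h with compound at 10 µM, then permeabilized (PEM-Triton X-100 0.5%) and fixed (3.7% formaldehyde). Direct staining 2 h at 37°C in darkness with Alexa Fluor 647 anti-VEGFR-2. Confocal imaging with a 63x oil objective, excitation 650 nm, emission 665 nm.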

In test [16] the test system is A549. Put plainly: Effect on VEGFR2 in human A549 cells assessed as inhibition of VEGFR2 protein internalization to nucleus incubated for 24 hrs by confocal laser scanning microscopic method. Format: functional, cell-based. An outline of the steps: as §3
For test [17], the system named is HMEC-1. Put plainly: Effect on VEGFR2 in HMEC1 cells assessed as membrane VEGFR2 level at 10 uM incubated for 24 hrs by flow cytometric analysis relative to control. Format: functional, Homo sapiens. An outline of the steps:
(§4)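 HMEC-1 cells exposed 24 h to compound. Membrane VEGFR-2 measured on fixed cells stained with Alexa Fluor 647 anti-CD309; total VEGFR-2 measured on lysates or permeabilized cells. Read by flow cytometry as % of DMSO control; mean ± SD of three experiments.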

In test [18] the test system is HMEC-1. In words: Effect on VEGFR2 in HMEC1 cells assessed as total VEGFR2 level at 10 uM incubated for 24 hrs by flow cytometric analysis relative to control. Format: functional, Homo sapiens. An outline of the steps: as §4
The target of test [19] is Vascular endothelial growth factor receptor 2 (Homo sapiens) (UniProt P35968). Put plainly: Inhibition of VEGFR2 in HMEC1 cells assessed as phosphorylated VEGFR2 level at 10 uM incubated for 24 hrs by sandwich ELISA. Format: cell-based. An outline of the steps: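 HMEC-1 cells (5 × 10⁵/well) grown to 80% confluence, starved 24 h in 0.1% FBS medium, then treated 24 h with compound. Stimulated with VEGF-165 100 ng/ml for 30 min at 37°C. Lysates Bradford-normalized; phospho-VEGFR-2 (Tyr1175) measured by sandwich ELISA, % of DMSO control.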

The test system of test [20] is HMEC-1. In words: Ratio of MAC for sorafenib to MAC of test compound for antiangiogenic activity against HMEC1 cells. Format: functional, Homo sapiens.
Test [21] relates to HMEC-1. Put plainly: Antiangiogenic activity against HMEC1 cells assessed as inhibition of neovascularization at 0.01 to 1 uM incubated for 20 hrs. Format: functional, cell-based. The settings on record: Homo sapiens. An outline of the steps: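 HMEC-1 cells seeded on Matrigel-coated wells (10 mg/mL Matrigel, gelled 30 min at 37°C) at 2 x 10⁴ cells/well in EGM-2MV medium and allowed to attach 30 min. Compound was then added at 1, 0.1 and 0.01 µM, and tube destruction was assessed after 20 h at 37°C by imaging.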

In test [22] the test system is A549. Put plainly: Immunomodulatory activity in human A549 cells assessed as inhibition of c-Myc level at 100 uM incubated for 24 hrs by confocal laser scanning microscopic method. Format: functional, cell-based. An outline of the steps: (§5)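 A549 cells on cover glass treated 24 h at 100 µM, permeabilized with PEM-Triton X-100 0.5% and fixed in 3.7% formaldehyde. Direct immunostaining 2 h at 37°C in darkness with anti-PD-L1-AlexaFluor647 (excitation 650, emission 665 nm) and anti-c-Myc-FITC (excitation 488, emission 496–535 nm). Confocal microscopy, 63x oil objective.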

The subject of test [23] is A549. Put plainly: Immunomodulatory activity in human A549 cells assessed as inhibition of PD-L1 level at 100 uM incubated for 24 hrs by confocal laser scanning microscopic method. Format: functional, cell-based. An outline of the steps: as §5
Test [24] has as its target Programmed cell death 1 ligand 1 (Homo sapiens) (UniProt Q9NZQ7). In words: Binding affinity to PDL1 (unknown origin) assessed as change in melting temperature at 100 uM by fluorescence based real time RT-PCR analysis.
Test [25] has as its target Vascular endothelial growth factor receptor 2 (Homo sapiens) (UniProt P35968).

Vascular endothelial growth factor receptor 2 (Homo sapiens), sequence (P35968 whole entry): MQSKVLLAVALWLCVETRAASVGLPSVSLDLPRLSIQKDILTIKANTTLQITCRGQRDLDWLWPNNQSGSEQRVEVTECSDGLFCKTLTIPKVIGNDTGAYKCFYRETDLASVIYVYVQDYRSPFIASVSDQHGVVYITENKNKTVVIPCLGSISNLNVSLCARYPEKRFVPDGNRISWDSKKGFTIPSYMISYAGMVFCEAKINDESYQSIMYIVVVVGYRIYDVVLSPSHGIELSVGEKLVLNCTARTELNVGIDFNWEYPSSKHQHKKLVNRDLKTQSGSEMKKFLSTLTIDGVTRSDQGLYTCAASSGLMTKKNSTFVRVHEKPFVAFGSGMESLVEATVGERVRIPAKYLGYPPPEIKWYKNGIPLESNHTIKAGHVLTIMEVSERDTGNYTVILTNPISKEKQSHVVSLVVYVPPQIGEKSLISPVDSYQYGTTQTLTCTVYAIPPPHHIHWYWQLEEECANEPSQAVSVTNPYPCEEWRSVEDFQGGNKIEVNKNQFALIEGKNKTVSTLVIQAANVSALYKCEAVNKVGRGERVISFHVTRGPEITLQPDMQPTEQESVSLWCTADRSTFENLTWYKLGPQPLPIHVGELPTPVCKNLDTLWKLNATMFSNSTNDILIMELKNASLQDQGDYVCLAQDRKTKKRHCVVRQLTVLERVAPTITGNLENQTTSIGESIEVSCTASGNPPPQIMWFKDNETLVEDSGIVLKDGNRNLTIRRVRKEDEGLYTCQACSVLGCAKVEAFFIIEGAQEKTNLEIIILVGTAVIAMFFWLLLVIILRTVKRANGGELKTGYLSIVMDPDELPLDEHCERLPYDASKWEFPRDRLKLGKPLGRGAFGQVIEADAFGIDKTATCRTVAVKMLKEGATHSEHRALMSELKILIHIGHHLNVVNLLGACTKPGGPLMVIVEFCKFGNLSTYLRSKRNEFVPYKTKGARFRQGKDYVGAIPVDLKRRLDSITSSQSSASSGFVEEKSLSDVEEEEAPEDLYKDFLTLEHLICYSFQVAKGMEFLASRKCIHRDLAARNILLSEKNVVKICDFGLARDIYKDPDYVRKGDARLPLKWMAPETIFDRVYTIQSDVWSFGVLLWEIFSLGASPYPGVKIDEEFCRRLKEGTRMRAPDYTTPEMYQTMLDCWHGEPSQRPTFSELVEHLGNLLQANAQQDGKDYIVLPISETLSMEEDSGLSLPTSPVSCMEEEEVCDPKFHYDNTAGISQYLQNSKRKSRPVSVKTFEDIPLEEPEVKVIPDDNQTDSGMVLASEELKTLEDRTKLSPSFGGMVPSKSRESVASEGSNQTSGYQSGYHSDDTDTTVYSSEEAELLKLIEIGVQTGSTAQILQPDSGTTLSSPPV
Programmed cell death 1 ligand 1 (Homo sapiens), sequence (Q9NZQ7 whole entry): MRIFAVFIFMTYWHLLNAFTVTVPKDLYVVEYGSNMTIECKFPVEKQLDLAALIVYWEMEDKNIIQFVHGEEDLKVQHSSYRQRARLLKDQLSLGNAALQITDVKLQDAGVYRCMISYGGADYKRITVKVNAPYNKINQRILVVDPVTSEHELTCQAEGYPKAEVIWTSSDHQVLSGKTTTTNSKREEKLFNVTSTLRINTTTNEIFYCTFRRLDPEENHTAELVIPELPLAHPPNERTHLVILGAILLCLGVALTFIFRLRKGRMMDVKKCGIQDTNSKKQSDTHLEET

Regarding `COc1ccc(/C=C/c2cccc(NC(=O)Nc3ccc(Cl)cc3)c2)cc1`, the IC50 came to 520 nM in test [1]; 400 nM in test [2]; 700 nM in test [3]; 1500 nM in [4]; 1800 nM in test [5]; 1000 nM in test [6]. Also, the result in test [7] and in test [19] was inactive. Further, the MAC in test [8] was 0.1 µM. For the same compound, the Activity in test [9] worked out at 25%; in test [10], 37%; in test [11], 86%; in [12], 48%; in [13], 56%; in [14] it was 10%. The Activity worked out at 56% in test [17] and 109% in test [18]. Besides, the result in [15], in [16], in test [21], in test [22] and in [23] was Active. The Ratio in test [20] is 100. Besides, the ΔTm in test [24] is 1.18 °C; in test [25], 6.25 °C.

On to `COc1ccc(/C=C/c2cccc(NC(=O)Nc3cccc(Cl)c3)c2)cc1`, for which the IC50 in test [1] was 3500 nM; in test [2] it was 4300 nM; in [3], 11300 nM; in [4], 7700 nM; in test [5] it was 2000 nM; in test [6] it was 2400 nM. For the same compound, the result in test [7] and in test [19] was inactive. In addition, the MAC in test [8] was determined as 0.1 µM. In addition, the Activity in [9] stood at 49%; in [10], 65%; in [11] it was 76%; in test [12] it was 75%; in test [13] it was 52%; in test [14] it was 32%. The Activity in test [17] was 55%; in [18], 106%. Further, the outcome in [15] was Active. In test [20], the Ratio worked out at 100. The ΔTm in test [24] worked out at 3.91 °C; in test [25], 8.35 °C.
